Test results reported in ChEMBL document CHEMBL1148788 (J Med Chem, 2007).
Values joined by “and” are separate entries in the source; they are usually repeats but may differ in a detail not shown here. Equal values may be shown once. Active and inactive are the calls of the source. No cut-off for these calls is given here.

Tests used:
[1] = tested on: tsA201; experiment: Displacement of [3H]methyllycaconitine from chimeric alpha-7nAChR Y188A mutant/5-HT3A receptor in tsA201 cells; assay type: cell-based; conditions: Homo sapiens
In short: (§1)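 tsA-201 cells transiently transfected with 4 µg WT or mutant α7/5-HT3A chimera and assayed 2 days later. Membranes washed twice at 50000g in 50 mM Tris-HCl pH 7.2. Incubated with 0.5 nM [3H]MLA and compound for 2.5 h at room temperature with shaking; nonspecific binding with 5 mM (S)-nicotine. PEI-soaked GF/C filtration, scintillation counting. Ki derived; duplicate, 3–7 experiments.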

[2] = molecular target: T1, Neuronal acetylcholine receptor; alpha3/beta4 (Rattus norvegicus, UniProt P04757+P12392); experiment: Antagonist activity at rat alpha3beta4 nAChR expressed in HEK293 cells by FMP assay; assay type: functional, cell-based, Homo sapiens; conditions: read-out: IC50
T1 sequence (P04757 whole entry): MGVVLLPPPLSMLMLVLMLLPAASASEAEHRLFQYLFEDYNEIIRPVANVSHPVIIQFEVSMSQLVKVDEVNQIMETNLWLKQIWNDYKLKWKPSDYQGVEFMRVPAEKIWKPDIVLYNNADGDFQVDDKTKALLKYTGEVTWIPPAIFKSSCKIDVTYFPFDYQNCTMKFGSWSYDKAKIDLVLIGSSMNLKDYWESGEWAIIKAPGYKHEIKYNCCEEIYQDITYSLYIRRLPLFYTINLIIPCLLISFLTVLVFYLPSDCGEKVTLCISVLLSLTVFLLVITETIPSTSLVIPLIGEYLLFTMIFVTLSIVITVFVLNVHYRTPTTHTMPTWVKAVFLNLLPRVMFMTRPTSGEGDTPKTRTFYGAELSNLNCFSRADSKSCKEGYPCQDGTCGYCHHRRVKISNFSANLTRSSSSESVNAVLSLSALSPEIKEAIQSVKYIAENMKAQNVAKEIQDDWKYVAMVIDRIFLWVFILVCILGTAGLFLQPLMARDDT
T1 sequence (P12392 whole entry): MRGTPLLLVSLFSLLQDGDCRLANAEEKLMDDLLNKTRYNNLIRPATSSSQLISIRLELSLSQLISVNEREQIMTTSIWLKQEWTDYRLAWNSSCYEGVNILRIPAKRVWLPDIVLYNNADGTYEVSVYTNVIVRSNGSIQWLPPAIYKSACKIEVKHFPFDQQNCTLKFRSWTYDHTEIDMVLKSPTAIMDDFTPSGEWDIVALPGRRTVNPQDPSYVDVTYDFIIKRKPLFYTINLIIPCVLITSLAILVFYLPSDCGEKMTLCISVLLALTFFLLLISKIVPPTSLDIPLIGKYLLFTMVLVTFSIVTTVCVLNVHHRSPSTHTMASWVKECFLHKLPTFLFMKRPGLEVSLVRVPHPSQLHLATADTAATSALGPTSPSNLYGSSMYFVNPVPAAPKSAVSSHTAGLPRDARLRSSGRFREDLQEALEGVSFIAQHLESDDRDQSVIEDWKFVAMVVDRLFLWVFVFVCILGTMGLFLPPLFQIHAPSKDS

[3] = tested on: tsA201; experiment: Displacement of [3H]methyllycaconitine from chimeric alpha-7nAChR W55A/Y195A mutant /5HT3A receptor in tsA201 cells; assay type: cell-based; conditions: Homo sapiens; in short: as §1
[4] = Displacement of [3H]methyllycaconitine from chimeric alpha-7nAChR Y168A mutant/5HT3A receptor in tsA201 cells; assay type: cell-based, Homo sapiens; in short: as §1
[5] = molecular target: T2, 5-hydroxytryptamine receptor 3A (Homo sapiens, UniProt P46098); experiment: Displacement of [3H]GR65630 from human 5HT3A receptor in HEK293 cells; assay type: cell-based
T2 sequence (P46098 whole entry): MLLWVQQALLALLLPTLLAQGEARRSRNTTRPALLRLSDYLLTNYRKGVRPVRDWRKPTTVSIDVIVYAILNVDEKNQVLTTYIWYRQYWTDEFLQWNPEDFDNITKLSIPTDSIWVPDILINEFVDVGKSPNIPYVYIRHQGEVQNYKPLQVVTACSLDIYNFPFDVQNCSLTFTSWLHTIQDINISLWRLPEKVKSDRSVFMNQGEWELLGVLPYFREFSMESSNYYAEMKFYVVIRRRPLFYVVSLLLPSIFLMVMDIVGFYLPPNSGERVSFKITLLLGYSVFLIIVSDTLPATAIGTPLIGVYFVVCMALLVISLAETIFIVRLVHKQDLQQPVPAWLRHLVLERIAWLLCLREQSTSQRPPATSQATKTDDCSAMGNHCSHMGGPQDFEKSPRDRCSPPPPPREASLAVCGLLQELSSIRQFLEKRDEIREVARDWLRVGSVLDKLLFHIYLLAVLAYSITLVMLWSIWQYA

[6] = Displacement of [3H]methyllycaconitine from chimeric alpha-7nAChR N107A mutant/5HT3A receptor in tsA201 cells; assay type: cell-based, Homo sapiens; in short: as §1
[7] = molecular target: T3, Neuronal acetylcholine receptor subunit alpha-7 (Homo sapiens, UniProt P36544); experiment: Displacement of [3H]methyllycaconitine from human alpha-7 in tsA201 cells coexpressed with 5HT3A receptor; assay type: cell-based
Target sequence in this assay (P36544 whole entry): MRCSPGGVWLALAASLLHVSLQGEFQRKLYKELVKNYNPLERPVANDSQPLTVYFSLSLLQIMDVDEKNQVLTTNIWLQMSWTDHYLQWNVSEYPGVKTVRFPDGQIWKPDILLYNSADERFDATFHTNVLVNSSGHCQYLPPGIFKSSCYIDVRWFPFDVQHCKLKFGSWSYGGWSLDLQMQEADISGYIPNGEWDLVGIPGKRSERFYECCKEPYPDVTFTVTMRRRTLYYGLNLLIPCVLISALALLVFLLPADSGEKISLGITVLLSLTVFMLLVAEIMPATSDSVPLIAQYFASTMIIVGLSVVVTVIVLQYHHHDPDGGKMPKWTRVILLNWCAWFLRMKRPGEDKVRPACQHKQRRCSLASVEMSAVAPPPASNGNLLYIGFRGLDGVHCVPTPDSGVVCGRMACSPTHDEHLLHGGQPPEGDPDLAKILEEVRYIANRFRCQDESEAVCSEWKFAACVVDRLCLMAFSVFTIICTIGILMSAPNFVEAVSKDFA

[8] = Displacement of [3H]methyllycaconitine from chimeric alpha7nAChR R79A mutant/5HT3A receptor R79A mutant in tsA201 cells; assay type: cell-based, Homo sapiens; in short: as §1
[9] = Displacement of [3H]methyllycaconitine from chimeric alpha-7nAChR W55A mutant /5HT3A receptor in tsA201 cells; assay type: cell-based, Homo sapiens; in short: as §1
[10] = Antagonist activity at human alpha-7 nAChR Y195A mutant coexpressed with human Ric3 in tsA201 cells by FMP assay; assay type: functional, cell-based
[11] = molecular target: Neuronal acetylcholine receptor; alpha4/beta2 (Rattus norvegicus, UniProt P09483+P12390); experiment: Displacement of [3H]epibatidine from rat recombinant alpha-4-beta-2 nAChR in HEK293 cell line; assay type: cell-based
Sequence of Neuronal acetylcholine receptor; alpha4/beta2 (P09483 whole entry): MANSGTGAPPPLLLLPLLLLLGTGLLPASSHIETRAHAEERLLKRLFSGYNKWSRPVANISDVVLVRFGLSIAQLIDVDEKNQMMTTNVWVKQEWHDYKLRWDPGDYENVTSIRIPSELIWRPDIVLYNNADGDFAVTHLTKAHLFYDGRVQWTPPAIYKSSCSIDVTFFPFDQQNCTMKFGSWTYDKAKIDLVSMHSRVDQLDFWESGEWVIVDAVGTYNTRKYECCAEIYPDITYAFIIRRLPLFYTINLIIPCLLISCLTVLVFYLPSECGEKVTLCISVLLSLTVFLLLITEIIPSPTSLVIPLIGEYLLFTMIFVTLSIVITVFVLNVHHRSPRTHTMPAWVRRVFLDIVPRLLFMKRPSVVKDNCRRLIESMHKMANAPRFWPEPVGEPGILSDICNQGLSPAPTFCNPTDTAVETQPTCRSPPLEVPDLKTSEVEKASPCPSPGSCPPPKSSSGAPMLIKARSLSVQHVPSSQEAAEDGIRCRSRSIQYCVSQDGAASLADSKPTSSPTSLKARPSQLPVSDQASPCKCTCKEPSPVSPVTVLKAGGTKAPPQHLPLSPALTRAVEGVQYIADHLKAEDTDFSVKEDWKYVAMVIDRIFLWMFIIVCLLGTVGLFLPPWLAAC
Sequence of Neuronal acetylcholine receptor; alpha4/beta2 (P12390 whole entry): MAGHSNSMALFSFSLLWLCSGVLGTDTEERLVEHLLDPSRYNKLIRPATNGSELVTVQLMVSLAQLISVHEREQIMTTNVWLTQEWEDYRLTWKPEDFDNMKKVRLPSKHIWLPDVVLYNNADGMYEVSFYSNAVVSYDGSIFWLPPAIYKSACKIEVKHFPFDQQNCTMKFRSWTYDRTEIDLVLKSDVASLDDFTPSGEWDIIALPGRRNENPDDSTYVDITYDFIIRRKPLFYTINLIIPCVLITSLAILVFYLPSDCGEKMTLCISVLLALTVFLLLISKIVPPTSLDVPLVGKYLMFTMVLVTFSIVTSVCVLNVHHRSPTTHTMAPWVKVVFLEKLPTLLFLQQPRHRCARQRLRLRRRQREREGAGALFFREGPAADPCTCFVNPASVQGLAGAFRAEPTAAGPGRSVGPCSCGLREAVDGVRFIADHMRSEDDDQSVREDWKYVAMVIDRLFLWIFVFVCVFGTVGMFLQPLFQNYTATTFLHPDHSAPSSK

[12] = Displacement of [3H]methyllycaconitine from chimeric alpha-7nAChR D197A mutant/5HT3A receptor in tsA201 cells; assay type: cell-based, Homo sapiens; in short: as §1
[13] = molecular target: T4, Glycine receptor subunit alpha-1 (Homo sapiens, UniProt P23415); experiment: Antagonist activity at human glycine alpha-1 receptor in HEK293 cells by FMP assay; assay type: functional, cell-based
T4 sequence (P23415 whole entry): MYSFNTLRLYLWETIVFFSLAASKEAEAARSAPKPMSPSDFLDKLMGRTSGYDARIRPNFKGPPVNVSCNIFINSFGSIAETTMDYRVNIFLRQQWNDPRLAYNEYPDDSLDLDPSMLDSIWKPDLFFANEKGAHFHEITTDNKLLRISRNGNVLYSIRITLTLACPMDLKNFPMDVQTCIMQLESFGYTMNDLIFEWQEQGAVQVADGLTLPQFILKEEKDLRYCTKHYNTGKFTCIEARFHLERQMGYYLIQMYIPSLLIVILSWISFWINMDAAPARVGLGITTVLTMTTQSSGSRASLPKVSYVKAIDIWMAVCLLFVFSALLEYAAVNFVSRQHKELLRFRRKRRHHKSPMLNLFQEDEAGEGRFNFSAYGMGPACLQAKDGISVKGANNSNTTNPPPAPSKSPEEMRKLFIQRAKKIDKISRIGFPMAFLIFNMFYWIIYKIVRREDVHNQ

[14] = molecular target: Neuronal acetylcholine receptor; alpha4/beta4 (Rattus norvegicus, UniProt P09483+P12392); experiment: Displacement of [3H]epibatidine from recombinant rat alpha-4-beta-4 nAChr in HEK293 cell line; assay type: cell-based
Sequence of Neuronal acetylcholine receptor; alpha4/beta4 (P09483 whole entry): as the sequence (P09483 whole entry) above
Sequence of Neuronal acetylcholine receptor; alpha4/beta4 (P12392 whole entry): as the sequence (P12392 whole entry) above

[15] = molecular target: T3, Neuronal acetylcholine receptor subunit alpha-7; experiment: Displacement of [3H]methyllycaconitine from chimeric alpha7nAChR/5HT3A in tsA201 cells; assay type: cell-based
Target sequence in this assay (P36544 23-502 limits assumed): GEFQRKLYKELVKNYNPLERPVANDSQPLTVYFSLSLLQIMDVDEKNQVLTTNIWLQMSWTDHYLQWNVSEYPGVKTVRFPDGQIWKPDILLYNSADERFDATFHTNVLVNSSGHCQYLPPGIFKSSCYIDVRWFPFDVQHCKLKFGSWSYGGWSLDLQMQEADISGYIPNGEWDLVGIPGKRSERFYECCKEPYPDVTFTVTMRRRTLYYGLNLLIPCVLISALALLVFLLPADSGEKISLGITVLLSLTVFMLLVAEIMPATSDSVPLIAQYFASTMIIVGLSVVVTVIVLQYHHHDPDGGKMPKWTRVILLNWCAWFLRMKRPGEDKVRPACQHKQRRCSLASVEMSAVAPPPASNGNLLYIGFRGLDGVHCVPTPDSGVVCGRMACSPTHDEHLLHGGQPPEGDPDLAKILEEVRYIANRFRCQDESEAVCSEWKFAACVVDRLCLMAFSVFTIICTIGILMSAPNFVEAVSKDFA

[16] = molecular target: T2, 5-hydroxytryptamine receptor 3A; experiment: Antagonist activity at human 5HT3A receptor expressed in HEK293 cells by FMP assay; assay type: functional, cell-based; conditions: read-out: IC50
[17] = tested on: tsA201; experiment: Displacement of [3H]methyllycaconitine from chimeric alpha-7nAChR W149A mutant/5HT3A receptor in tsA201 cells; assay type: cell-based; conditions: Homo sapiens; in short: as §1
[18] = Displacement of [3H]methyllycaconitine from chimeric alpha-7nAChR Y195F mutant/5HT3A receptor in tsA201 cells; assay type: cell-based, Homo sapiens; in short: as §1
[19] = Antagonist activity at human alpha7nAChR Y93A mutant co-expressed with human Ric3 in tsA201 cells by FMP assay; assay type: functional, cell-based
[20] = molecular target: T3, Neuronal acetylcholine receptor subunit alpha-7
Target sequence in this assay (P36544 whole entry): as the sequence (P36544 whole entry) above

[21] = tested on: tsA201; experiment: Displacement of [3H]methyllycaconitine from chimeric alpha-7nAChR Y93A mutant/5HT3A receptor in tsA201 cells; assay type: cell-based; conditions: Homo sapiens; in short: as §1
[22] = molecular target: T1, Neuronal acetylcholine receptor; alpha3/beta4; experiment: Displacement of [3H]epibatidine from recombinant rat alpha-3-beta-4 nAChr in HEK293 cell line; assay type: cell-based
[23] = Displacement of [3H]methyllycaconitine from chimeric alpha7nAChR Y195A mutant/5HT3A receptor in tsA201 cells; assay type: cell-based, Homo sapiens; in short: as §1
[24] = cells; assay type: functional, cell-based; conditions: Homo sapiens, HEK293
[25] = Displacement of [3H]methyllycaconitine from chimeric alpha-7nAChR S148A mutant /5HT3A receptor in tsA201 cells; assay type: cell-based, Homo sapiens; in short: as §1
[26] = Antagonist activity at human alpha7 nAChR W149Y mutant co-expressed with human Ric3 in tsA201 cells by FMP assay; assay type: functional, cell-based
[27] = molecular target: T3, Neuronal acetylcholine receptor subunit alpha-7; experiment: Antagonist activity at human alpha-7 nAChR in tsA201 cells coexpressed with Ric3 by FMP assay; assay type: functional, cell-based
Target sequence in this assay (P36544 whole entry): as above

[28] = Antagonist activity at human alpha-7 nAChR Y188A mutant coexpressed with human Ric3 in tsA201 cells by FMP assay; assay type: functional, cell-based
[29] = Displacement of [3H]methyllycaconitine from chimeric alpha7nAChR W55Y mutant/5HT3A receptor in tsA201 cells; assay type: cell-based, Homo sapiens; in short: as §1
[30] = molecular target: T3, Neuronal acetylcholine receptor subunit alpha-7; experiment: Displacement of [3H]methyllycaconitine from alpha7 nAChR in tsA201 cells co-expressed with Ric3; assay type: cell-based
Target sequence in this assay (P36544 whole entry): as above

[31] = Displacement of [3H]methyllycaconitine from chimeric alpha-7nAChR K145R mutant /5HT3A receptor in tsA201 cells; assay type: cell-based, Homo sapiens; in short: as §1
[32] = Displacement of [3H]methyllycaconitine from chimeric alpha7nAChR K145A mutant/5HT3A receptor in tsA201 cells; assay type: cell-based, Homo sapiens; in short: as §1
[33] = tested on: tsA201; experiment: Displacement of [3H]methyllycaconitine from chimeric alpha-7nAChR W149Y mutant/5HT3A receptor W149Y mutant in tsA201 cells; assay type: cell-based; conditions: Homo sapiens; in short: as §1
[34] = Displacement of [3H]methyllycaconitine from chimeric alpha-7nAChR S150A mutant/5HT3A receptor in tsA201 cells; assay type: cell-based, Homo sapiens; in short: as §1

SMILES: C[N+]12CC[C@@H]3[C@@H]4[C@@H]5[C@@H](OCC=C(C1)[C@@H]5C[C@@H]32)N1c2ccccc2[C@@]23CC[N+]5(C)CC6=CCO[C@H]([C@@H]([C@H]12)[C@H]6C[C@@H]35)N4c1ccccc1.[I-].[I-] (stereo partly drawn)
- Activity [1]: inactive
- IC50 [2]: 30 µM
- Activity [3]: inactive
- Ki [4]: 0.31 µM
- pKi [4]: 6.51
- Ki [5]: 11 µM
- Ki [6]: 0.33 µM
- pKi [6]: 6.48
- Ki ([7]; read-out: Ki): 0.3 µM
- Ki ([7]; read-out: pKi (converted)): 0.316 µM
- Ki [8]: 0.66 µM
- pKi [8]: 6.18
- Ki [9]: 0.85 µM
- pKi [9]: 6.07
- IC50 ([10]; read-out: IC50): 7.1 µM
- IC50 ([10]; read-out: pIC50 (converted)): 7.08 µM
- pKi ([11]; hek293): < 4
- Ki ([11]; read-out: Ki): > 100 µM
- Ki [12]: 0.55 µM
- pKi [12]: 6.26
- IC50 [13]: > 100 µM
- pIC50 ([13]; hek293): < 4
- Ki [14]: > 100 µM
- pKi ([14]; hek293): < 4
- Ki [15]: 0.33 µM
- pKi [15]: 6.48
- IC50 [16]: 30 µM
- Activity [17]: inactive
- Ki [18]: 0.39 µM
- pKi [18]: 6.41
- IC50 ([19]; read-out: IC50): 1.3 µM
- IC50 ([19]; read-out: pIC50 (converted)): 1.32 µM
- IC50 [20]: 1.5 µM and 1.51 µM
- Activity [21]: inactive
- Ki [22]: 30 µM
- Ki [23]: 2.9 µM
- pKi [23]: 5.54
- IC50 ([24]; read-out: IC50): > 100 µM
- IC50 ([24]; read-out: pIC50 (converted)): > 100 µM
- Ki [25]: 0.79 µM
- pKi [25]: 6.1
- IC50 ([26]; read-out: IC50): 2.7 µM
- IC50 ([26]; read-out: pIC50 (converted)): 2.69 µM
- IC50 ([27]; read-out: IC50): 1.5 µM
- IC50 ([27]; read-out: pIC50 (converted)): 1.48 µM
- IC50 ([28]; read-out: IC50): 2.5 µM
- IC50 ([28]; read-out: pIC50 (converted)): 2.45 µM
- Ki [29]: 0.3 µM
- pKi [29]: 6.53
- Ki ([30]; read-out: Ki): 0.21 µM
- Ki ([30]; read-out: pKi (converted)): 0.2 µM
- Ki [31]: 0.43 µM
- pKi [31]: 6.37
- Ki [32]: 0.25 µM
- pKi [32]: 6.6
- Activity [33]: inactive
- Ki [34]: 0.5 µM
- pKi [34]: 6.3
